PubChem BioAssay AID540295 (The Scripps Research Institute Molecular Screening Center, 2011)
In all, about 360,000 compounds went through this assay and about 1,700 (0.47%) were called active. The list comes from a sample in which actives are over-represented; it also holds similar structures and randomly drawn compounds. Unmarked numbers belong to inactive results.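 How the source made its calls: active means inhibition above its plate's cutoff, the mean of tested wells on that plate plus 3 SD (cut at about 29% in these data); inactive means the rest.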

target: Melanocortin receptor 4 (Homo sapiens) (UniProt P32245); test: blockers of MC4R Gs-cAMP response – cell-based, TR-FRET, antagonist arm of biased-ligand search, primary screen (AID 540295); details: MC4R-expressing cells, MTII-stimulated cAMP, LANCE TR-FRET; at 6.5 µM; stronger effect = higher value;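 further: 0% = Melanotan II alone and 100% = Melanotan II plus saturating MCL0020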
Sequence (P32245 whole entry, looked up): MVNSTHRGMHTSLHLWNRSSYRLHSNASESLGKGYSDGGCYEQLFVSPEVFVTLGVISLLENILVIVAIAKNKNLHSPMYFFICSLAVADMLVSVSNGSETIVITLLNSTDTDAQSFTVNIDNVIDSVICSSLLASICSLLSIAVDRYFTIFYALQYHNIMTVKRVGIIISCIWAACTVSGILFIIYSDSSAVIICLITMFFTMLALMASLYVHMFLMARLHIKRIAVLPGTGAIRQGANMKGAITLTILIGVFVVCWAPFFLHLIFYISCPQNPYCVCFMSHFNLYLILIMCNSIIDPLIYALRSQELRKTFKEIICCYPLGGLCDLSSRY
Procedure, shortened: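 material = U2OS cells stably expressing human melanocortin 4 receptor (MC4R) | also added = Melanotan II challenge | dosing = single nominal compound dose of 6.5 µM | detection = TR-FRET with Eu-cAMP and labeled anti-cAMP, 671 nm | replication = singlicate | timing = compound 30 min, challenge 1 h, detection 1 h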

SMILES	inhibition
CCOC(=O)C(C)n1cnc2scc(-c3ccc(C)c(C)c3)c2c1=O (stereo not drawn)	1.47%
COc1ccc(S(=O)(=O)N(C)CC(=O)NCCCN2CCOCC2)cc1Cl	8.85%
CCOC(=O)C1(Cc2ccccc2C(F)(F)F)CCN(C(=O)c2cc(C)n(C)n2)CC1	5.76%
C=CCOC(=O)C1=C(C)N=C2SCCC(=O)N2C1/C=C/c1ccccc1OC (stereo not drawn)	6.17%
CC=CCn1c(SCCCc2ccccc2)nc2c1c(=O)[nH]c(=O)n2C	-6.73%
O=C(O)CCn1cc(/C=C/C(=O)c2ccc(Cl)cc2)c(-c2cccc(Br)c2)n1	32.5% (active)
CCOC(=O)C1(C)CCCN(C(=O)c2ccc(F)c(Cl)c2)C1 (stereo not drawn)	-0.84%
Cn1nc(C(F)(F)F)cc1C(=O)O	-0.27%
COC(=O)[C@@H](Cc1ccccc1)NC(=O)NCCc1ccccc1	23.7%
COC(=O)c1c(C)[nH]c(C)c1-c1ccc([N+](=O)[O-])cc1	-0.44%
CCn1c2ccccc2c2cc(NC(=O)COC(=O)c3cc(S(=O)(=O)N4CCCCC4)ccc3Cl)ccc21	-0.18%
CC1C(C)N(C(=O)CCl)c2ccccc2N1C(=O)CCl (stereo not drawn)	-4%
Cc1nn(Cc2ccc(F)cc2)c(C)c1NC(=O)c1noc2c1CCc1ccccc1-2	10.4%
Cn1ccc(=NC=C(C#N)C#N)c2ccccc21	27.8%
O=C(O)CN1C(=O)CC(Cc2ccccc2)C1=O (stereo not drawn)	-3.51%
Cc1ccc(NC(=O)CCNC(=O)c2ccc([N+](=O)[O-])cc2)cc1S(=O)(=O)N1CCOCC1	-2.86%
Cc1ccc(NC(=O)C2CC2c2ccccc2)cc1 (stereo not drawn)	0.14%
CNC(=O)C[C@H]1C(=O)N(c2ccc(OC)cc2)C[C@@H]1Cc1ccccc1	-3.72%
O=S(=O)(c1ccc(SCc2ccc(Br)cc2)nc1)N1CCOCC1	5.21%
CC(C)Nc1nc(NCCOc2ccccc2Cl)c2sccc2n1	-7.14%

SMILES	inhibition
COc1ccc(S(=O)(=O)N2CCSCC2)cc1	2.98%
O=C(COC(=O)[C@H](Cc1ccccc1)NC(=O)c1cccs1)Nc1cc(F)ccc1F	31.4% (active)
Cc1c(Cl)cccc1NC(=O)[C@@]1(CC(=O)O)CC(/C=C/c2ccccc2)=NO1	38.9% (active)
O=C(NC1=CC(=O)c2ccccc2C1=O)c1ccccc1	34.6% (active)
C=Cn1c(C(=O)O)ccc1-c1ccc(OC)cc1	28.8% (active)
COc1cccc(CSc2nc3nc(C)cc(C)n3n2)c1	-3.34%
Cc1ccc(-c2nnc(CN3CCN(C)CC3)o2)cc1	30.6% (active)
CCC1CCCCN1CCCNC(=O)c1cc2c(Cl)nc3ccccc3c2s1 (stereo not drawn)	-9.04%
CCc1nc2c(OCCOc3ccccc3)cccn2c1N(C)C(=O)c1cccs1	-6.4%
O=C(COC(=O)Cn1cnc2ccccc2c1=O)NCC12CC3CC(CC(C3)C1)C2	29.2% (active)
N#CC1=C(N)Oc2[nH]c(=S)[nH]c(=O)c2C12C(=O)Nc1ccccc12 (stereo not drawn)	-0.32%
NC1=NC2(CCCCC2)N(c2ccc(F)cc2F)C(N)=N1	1.15%
COc1ccc(-c2nc3n(c(=O)c2C#N)CCS3)c(OC)c1	30.9% (active)
O=C(Nc1ccc2ccccc2c1[N+](=O)[O-])c1ccccc1	-1.17%
Cc1cc(-c2csc(N)n2)c(C)n1-c1ccccc1	4%
O=C(CCc1nnc(Cc2ccc3c(c2)OCO3)o1)NCCc1ccccc1Cl	2.77%
O=C(Nc1nnc(Cc2ccc(Cl)cc2)s1)c1ccncc1	11.2%
Cc1ccc(S(=O)(=O)N(CC(=O)N/N=C/c2ccc(F)cc2)c2cccc3cccnc23)cc1	15.1%
CC(=O)Nc1cccc(-c2cc(NC(C)=O)c3ncc(-c4ccccc4)n3c2)c1	9.96%
Cn1cccc1C(=O)OCC(=O)c1ccc(Br)s1	4.25%

SMILES	inhibition
O=C(NCC1CCN(Cc2ccccc2Cl)CC1)Nc1cccc(Cl)c1	29.6% (active)
Cc1c(CNCCc2ccccc2)c(C(=O)O)c(C)n1-c1ccccc1	11.5%
O=C(Nc1ccccc1F)c1cc(S(=O)(=O)N2CCCCC2)cs1	3.77%
CCCc1nc2oc3c(OCC)ncnc3c2c2c1COC(C)(C)C2	2.51%
COC(=O)[C@H](C)[C@H]1C[C@]1(C)[C@H](NC(=O)OCc1ccccc1)c1ccccc1	5.83%
COc1ccc2oc(N)c(C=O)c(=O)c2c1	37.6% (active)
CCCC(NC(=O)c1ccccc1)c1nc2ccccc2n1Cc1ccc(C(=O)OC)o1 (stereo not drawn)	-3.45%
O=C(Cc1ccccc1)Nc1c(C(=O)N2CCCCCC2)cnn1-c1ccccc1	1.13%
O=C(NCCc1c[nH]c2ccccc12)c1cc2ccccc2oc1=O	-0.76%
Cn1c(SCc2ccc(F)cc2)nnc1-c1ccncc1	0.33%
Cc1ccc(SC(CC(=O)c2ccc(C(C)(C)C)cc2)C(=O)O)cc1 (stereo not drawn)	31.2% (active)
CC12CCC(=O)C=C1CCC1C2C(O)CC2(C)C1CCC2(O)C(O)CO (stereo not drawn)	1.23%
O=C(O)c1n[nH]nc1-c1ccccc1	3.02%
CC(OC(=O)CCCc1c[nH]c2ccccc12)C(=O)Nc1ccc(S(N)(=O)=O)cc1 (stereo not drawn)	-3.17%
NC1=NC(=O)C(Cc2cccc(Cl)c2)S1 (stereo not drawn)	6.88%
CCOC(=O)C1CCN(Cc2nnc(-c3cccc(Br)c3)o2)CC1	7.07%
COC(=O)c1sc(-c2ccc(C(C)(C)C)cc2)cc1NC(=O)/C=C/C(=O)O	37.3% (active)
Cc1cc(C)c(NC(=O)CN2C(=O)NC(Cc3ccccc3)C2=O)c(C)c1 (stereo not drawn)	-8.57%
